In ChEMBL document CHEMBL1147093, “Miltefosine affects lipid metabolism in Leishmania donovani promastigotes” (2007):
Active and inactive are the calls of the source. No cut-off for these calls is given here.

Tests used:
Leishmania donovani [1] = test: Effect on plasma membrane phospholipid composition in wild type Leishmania donovani LV9 assessed as increase in phosphatidyl ethanolamine at 10 uM after 48 hrs; format: functional
In short: (§1)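 Wild-type LV9 promastigotes grown at 26°C with shaking, starting at 10^6/ml in 1 liter of medium 199 with 10% FCS. HePC in aqueous solution was added 48 h before harvest at late log phase. Cells were washed in TBS and lysed by freeze-thaw; a 2,100 × g pellet gave the plasma membrane-enriched fraction. Lipids were extracted with chloroform/methanol and phospholipids analysed by HPLC (PVA-sil column, light-scattering detection). n = 3.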

Leishmania donovani [2] = test: Effect on total membrane fatty acid composition in Leishmania donovani LV9 promastigotes assessed by measuring dodecanoate fatty acid at 10 uM; format: functional
In short: (§2)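 Log-phase LV9 wild-type promastigotes were exposed to HePC for 48 h before harvest, in 1 liter of medium 199 at 26°C. Washed whole-cell pellets served as total membranes. Fatty acids were analysed by gas chromatography as methyl esters and expressed as % of total fatty acids (mean ± SD, n = 3).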

Leishmania donovani [3] = test: Effect on total membrane sterol composition in Leishmania donovani LV9 promastigotes assessed by measuring ergosta-5,7,22,24(24')-tetraen-3beta-ol content at 10 uM; format: functional
In short: (§3)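 LV9 promastigotes (wild type, 26°C, 1 liter shaken culture) were exposed to HePC for 48 h before harvest. Total membranes were extracted in dichloromethane-methanol 2:1 for 24 h at 4°C, then saponified with 30% KOH/methanol at 80°C for 2 h. Sterols were extracted into hexane, converted to TMS ethers with BSTFA (80°C, 1 h) and analysed by GC-MS with EI at 70 eV. Results are given as % total sterol, n = 3.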

Leishmania donovani [4] = test: Effect on total membrane sterol composition in Leishmania donovani LV9 promastigotes assessed by measuring total C24 alkyl sterol content at 10 uM; format: functional; in short: as §3
Leishmania donovani [5] = test: Effect on total membrane fatty acid composition in Leishmania donovani LV9 promastigotes assessed by measuring 9-hexadecenoate fatty acid at 10 uM; format: functional; in short: as §2
Leishmania donovani [6] = test: Effect on total membrane phospholipid composition in wild type Leishmania donovani LV9 assessed as decrease in phosphatidyl choline at 10 uM after 48 hrs; format: functional; parameters: scale not given: the % may be the effect or the level left
In short: (§4)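 Wild-type LV9 promastigotes were cultured in 1 liter of supplemented medium 199 at 26°C with shaking. HePC (aqueous) was added 48 h before harvest at late log phase. After TBS washes, the whole-cell pellet was taken as total membranes. Lipids were extracted with chloroform/methanol and phospholipids profiled by HPLC on a PVA-sil column with evaporative light-scattering detection. n = 3.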

Leishmania donovani [7] = test: Effect on total membrane sterol composition in Leishmania donovani LV9 promastigotes assessed by measuring cholesta-5,7,24-trien-3beta-ol content at 10 uM; format: functional; in short: as §3
Leishmania donovani [8] = test: Effect on total membrane sterol composition in Leishmania donovani LV9 promastigotes assessed by measuring 14-alpha-Methylergosta-8,24(24')-dien-3beta-ol content at 10 uM; format: functional; in short: as §3
Leishmania donovani [9] = test: Effect on total membrane sterol composition in Leishmania donovani LV9 promastigotes assessed by measuring 14-alpha-Methylcholesta-5,7,24-trien-3beta-ol content at 10 uM; format: functional; in short: as §3
Leishmania donovani [10] = test: Growth inhibition of wild type Leishmania donovani LV9 at 10 uM after 48 hrs; format: functional; conditions: LV9, 48 h
In short: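 Promastigotes were grown in medium 199 with 10% heat-inactivated FCS, HEPES, adenosine, hemin and gentamicin at 26°C in the dark. HePC was tested at 20, 10, 5, 2.5 and 1.25 μM. Cells were counted microscopically at 24, 48 and 72 h. n = 3.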

Leishmania donovani [11] = test: Effect on total membrane sterol composition in Leishmania donovani LV9 promastigotes assessed by measuring 4,4alpha-Dimethylergosta-8,24(24')-dien-3beta-ol content at 10 uM; format: functional; in short: as §3
Leishmania donovani [12] = test: Effect on total membrane fatty acid composition in Leishmania donovani LV9 promastigotes assessed as decrease in C16 fatty acid content at 10 uM; format: functional; parameters: scale not given: the % may be the effect or the level left; in short: as §2
Leishmania donovani [13] = test: Effect on total membrane fatty acid composition in Leishmania donovani LV9 promastigotes assessed by measuring 9-octadecenoate fatty acid at 10 uM; format: functional; in short: as §2
Leishmania donovani [14] = test: Effect on total membrane sterol composition in Leishmania donovani LV9 promastigotes assessed by measuring ergosta-7,22-dien-3beta-ol content at 10 uM; format: functional; in short: as §3
Leishmania donovani [15] = test: Effect on total membrane sterol composition in Leishmania donovani LV9 promastigotes assessed as reduction in total C24 alkyl sterol content; format: functional; parameters: scale not given: the % may be the effect or the level left; in short: as §3
Leishmania donovani [16] = test: Effect on total membrane sterol composition in Leishmania donovani LV9 promastigotes assessed by measuring 4-alpha,14alpha-Dimethylcholesta-8,24-dien-3beta-ol content at 10 uM; format: functional; in short: as §3
Leishmania donovani [17] = test: Effect on total membrane phospholipid composition in wild type Leishmania donovani LV9 assessed as increase in phosphatidyl ethanolamine at 10 uM after 48 hrs; format: functional; in short: as §4
Leishmania donovani [18] = test: Effect on plasma membrane phospholipid composition in wild type Leishmania donovani LV9 assessed as decrease in phosphatidyl choline at 10 uM after 48 hrs; format: functional; parameters: scale not given: the % may be the effect or the level left; in short: as §1
Leishmania donovani [19] = test: Effect on total membrane sterol composition in Leishmania donovani LV9 promastigotes assessed by measuring 14-alpha-Methylergosta-5,7,24(24')-trien-3beta-ol content at 10 uM; format: functional; in short: as §3
Leishmania donovani [20] = test: Effect on total membrane sterol composition in Leishmania donovani LV9 promastigotes assessed by measuring 4-alpha,-14alpha-Dimethylergosta-8,24(24')-dien-3beta-ol content at 10 uM; format: functional; in short: as §3
Leishmania donovani [21] = test: Effect on total membrane sterol composition in Leishmania donovani LV9 promastigotes assessed by measuring 14-alpha-Methylcholesta-8,24-dien-3beta-ol content at 10 uM; format: functional; in short: as §3
Leishmania donovani [22] = test: Effect on total membrane fatty acid composition in Leishmania donovani LV9 promastigotes assessed by measuring octadecanoate fatty acid at 10 uM; format: functional; in short: as §2
Leishmania donovani [23] = test: Effect on total membrane sterol composition in Leishmania donovani LV9 promastigotes assessed by measuring ergosterol content at 10 uM; format: functional; in short: as §3
Leishmania donovani [24] = test: Effect on total membrane fatty acid composition in Leishmania donovani LV9 promastigotes assessed by measuring unsaturated fatty acids at 10 uM; format: functional; in short: as §2
Leishmania donovani [25] = test: Effect on total membrane sterol composition in Leishmania donovani LV9 promastigotes assessed by measuring cholesterol content at 10 uM; format: functional; in short: as §3
Leishmania donovani [26] = test: Effect on total membrane sterol composition in Leishmania donovani LV9 promastigotes assessed by measuring ergosta-5,7,24(24')-trien-3beta-ol content at 10 uM; format: functional; in short: as §3
Leishmania donovani [27] = test: Effect on total membrane sterol composition in Leishmania donovani LV9 promastigotes assessed by measuring ergosta-7,24(24')-dien-3beta-ol content at 10 uM; format: functional; in short: as §3
Leishmania donovani [28] = test: Effect on total membrane sterol composition in Leishmania donovani LV9 promastigotes assessed by measuring 4,4alpha-Dimethylcholesta-8,24-dien-3beta-ol content at 10 uM; format: functional; in short: as §3
Leishmania donovani [29] = test: Effect on total membrane sterol composition in Leishmania donovani LV9 promastigotes assessed by measuring stigmasta-7,24(24')-dien-3beta-ol content at 10 uM; format: functional; in short: as §3
Leishmania donovani [30] = test: Effect on total membrane fatty acid composition in Leishmania donovani LV9 promastigotes assessed by measuring hexadecanoate fatty acid at 10 uM; format: functional; in short: as §2
Leishmania donovani [31] = test: Effect on phospholipid composition in HePC-resistant Leishmania donovani at 10 uM; format: functional, organism-based
In short: (§5)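 HePC-resistant L. donovani LV9 promastigotes were kept under 40 μM HePC in medium 199 with 10% inactivated FCS, HEPES, adenosine, hemin and gentamicin at 26°C in the dark, then exposed to added HePC. Cells were harvested in late log phase and washed in cold TBS. Lipids from total and plasma-membrane-enriched fractions were extracted with chloroform/methanol. Phospholipids were quantified by HPLC on a PVA-sil column with evaporative light scattering detection.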

Leishmania donovani [32] = test: Effect on phospholipid composition in HePC-resistant Leishmania donovani at 1 uM; format: functional, organism-based; in short: as §5
Leishmania donovani [33] = test: Effect on total membrane fatty acid composition in Leishmania donovani LV9 promastigotes assessed by measuring tetradecanoate fatty acid at 10 uM; format: functional; in short: as §2
Leishmania donovani [34] = test: Effect on total membrane sterol composition in Leishmania donovani LV9 promastigotes assessed by measuring 24-Methylenedihydrolanosterol content at 10 uM; format: functional; parameters: scale not given: the % may be the effect or the level left; in short: as §3

CCCCCCCCCCCCCCCCOP(=O)([O-])OCC[N+](C)(C)C [MILTEFOSINE] was tested, and the Activity (Leishmania donovani [1]) was 25%, the Activity (Leishmania donovani [2]) was 1.84% and the Activity (Leishmania donovani [3]) was 1.6%. It also gave an Activity (Leishmania donovani [4]) of 36.6%, an Activity (Leishmania donovani [5]) of 1.56% and an Activity (Leishmania donovani [6]) of 42%. It also gave an Activity (Leishmania donovani [7]) of 3.2%, an Activity (Leishmania donovani [8]) of 0.3% and an Activity (Leishmania donovani [9]) of 0.1%. The inhibition at 10 µM (Leishmania donovani [10]) was 66%, the Activity (Leishmania donovani [11]) was 0.7% and the Activity (Leishmania donovani [12]) was 41%. It also gave an Activity (Leishmania donovani [13]) of 34.22%, an Activity (Leishmania donovani [14]) of 0.2% and an Activity (Leishmania donovani [15]) of 43%. The Activity (Leishmania donovani [16]) was 0.2%, the Activity (Leishmania donovani [17]) was 19% and the Activity (Leishmania donovani [18]) was 47%. The Activity (Leishmania donovani [19]) was 0.3%, the Activity (Leishmania donovani [20]) was 0.2% and the Activity (Leishmania donovani [21]) was 0.2%. It also gave an Activity (Leishmania donovani [22]) of 22.33%, an Activity (Leishmania donovani [23]) of 26.3% and an Activity (Leishmania donovani [24]) of 52%. For the same molecule, the Activity (Leishmania donovani [25]) was 61.2%, the Activity (Leishmania donovani [26]) was 5.1% and the Activity (Leishmania donovani [27]) was 0.4%. The Activity (Leishmania donovani [28]) was 0.2%, the Activity (Leishmania donovani [29]) was 0.3% and the Activity (Leishmania donovani [30]) was 4.8%. For the same molecule, the Activity (Leishmania donovani [31]) was “inactive”, the Activity (Leishmania donovani [32]) was “inactive” and the Activity (Leishmania donovani [33]) was 3.85%. The Activity (Leishmania donovani [34]) was 1.4%.
